According to ChEMBL document CHEMBL1156940, “Modified cap group suberoylanilide hydroxamic acid histone deacetylase inhibitor derivatives reveal improved selective antileukemic activity” (J Med Chem, 2010):
The source made the active and inactive calls. No cut-off for these calls is given here.

Columns and labels:
[1] = test system: HL-60; test: Antiproliferative activity against human HL60 cells after 48 hrs by cell titer-glo assay; assay type: functional, cell-based; settings: HL-60, 48 h
[2] = test system: U-937; test: Antiproliferative activity against human U937 cells after 48 hrs by cell titer-glo assay; assay type: functional, cell-based; settings: U-937, 48 h
How it was run: (§1)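 Cells kept in RPMI-1640 with 10% FBS at 37 °C, 5% CO2. 10^4 suspension cells were plated immediately before dosing. Compounds were added at 0.1–100 µM, final 1% DMSO, with DMSO vehicle control, and incubated 48 h. CellTiter-Glo luminescence was read. EC50 is the dose reducing luminescence to 50% of untreated cultures.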

[3] = test system: Jurkat; test: Antiproliferative activity against human Jurkat JA16 cells after 48 hrs by cell titer-glo assay; assay type: functional, cell-based
[4] = biological target: Histone deacetylase 1 (Homo sapiens) (UniProt Q13547); test: Inhibition of recombinant FLAG-tagged HDAC1 assessed as [3H]acetic acid release preincubated for 30 mins measured after 2 hrs by scintillation counting
Histone deacetylase 1 (Homo sapiens), sequence (Q13547 whole entry): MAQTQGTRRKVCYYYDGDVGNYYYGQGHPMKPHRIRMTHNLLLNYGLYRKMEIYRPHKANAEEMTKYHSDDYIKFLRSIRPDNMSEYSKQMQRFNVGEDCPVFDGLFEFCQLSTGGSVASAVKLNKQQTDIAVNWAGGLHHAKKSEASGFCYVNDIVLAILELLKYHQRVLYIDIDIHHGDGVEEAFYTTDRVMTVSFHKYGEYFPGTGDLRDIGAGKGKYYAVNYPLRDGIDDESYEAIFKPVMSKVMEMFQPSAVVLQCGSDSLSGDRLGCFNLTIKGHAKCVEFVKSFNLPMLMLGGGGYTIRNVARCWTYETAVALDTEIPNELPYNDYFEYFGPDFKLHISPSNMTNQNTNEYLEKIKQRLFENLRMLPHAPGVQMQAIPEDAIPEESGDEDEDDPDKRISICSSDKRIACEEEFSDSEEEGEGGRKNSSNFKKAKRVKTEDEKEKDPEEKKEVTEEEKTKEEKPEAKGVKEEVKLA
How it was run: (§2)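 FLAG-tagged HDAC1 or HDAC6 was immunopurified from stably expressing cell lines and washed in HDAC buffer (10 mM Tris-HCl pH 8.0, 10 mM NaCl, 10% glycerol). Enzyme was preincubated with inhibitor (1 µM) for 30 min at 4 °C, then given 20 000 cpm [3H]peracetylated H4 peptide for 2 h at 37 °C. The reaction was stopped with acetic acid/HCl, extracted into ethyl acetate, and released [3H]acetate counted by scintillation.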

[5] = test system: SK-BR-3; test: Antiproliferative activity against human SK-BR-3 cells after 48 hrs by cell titer-glo assay; assay type: functional, cell-based; settings: SK-BR-3, 48 h
[6] = biological target: T1, Protein deacetylase HDAC6 (Homo sapiens) (UniProt Q9UBN7); test: Inhibition of recombinant FLAG-tagged HDAC6 assessed as [3H]acetic acid release preincubated for 30 mins measured after 2 hrs by scintillation counting; how it was run: as §2
T1 sequence (whole entry): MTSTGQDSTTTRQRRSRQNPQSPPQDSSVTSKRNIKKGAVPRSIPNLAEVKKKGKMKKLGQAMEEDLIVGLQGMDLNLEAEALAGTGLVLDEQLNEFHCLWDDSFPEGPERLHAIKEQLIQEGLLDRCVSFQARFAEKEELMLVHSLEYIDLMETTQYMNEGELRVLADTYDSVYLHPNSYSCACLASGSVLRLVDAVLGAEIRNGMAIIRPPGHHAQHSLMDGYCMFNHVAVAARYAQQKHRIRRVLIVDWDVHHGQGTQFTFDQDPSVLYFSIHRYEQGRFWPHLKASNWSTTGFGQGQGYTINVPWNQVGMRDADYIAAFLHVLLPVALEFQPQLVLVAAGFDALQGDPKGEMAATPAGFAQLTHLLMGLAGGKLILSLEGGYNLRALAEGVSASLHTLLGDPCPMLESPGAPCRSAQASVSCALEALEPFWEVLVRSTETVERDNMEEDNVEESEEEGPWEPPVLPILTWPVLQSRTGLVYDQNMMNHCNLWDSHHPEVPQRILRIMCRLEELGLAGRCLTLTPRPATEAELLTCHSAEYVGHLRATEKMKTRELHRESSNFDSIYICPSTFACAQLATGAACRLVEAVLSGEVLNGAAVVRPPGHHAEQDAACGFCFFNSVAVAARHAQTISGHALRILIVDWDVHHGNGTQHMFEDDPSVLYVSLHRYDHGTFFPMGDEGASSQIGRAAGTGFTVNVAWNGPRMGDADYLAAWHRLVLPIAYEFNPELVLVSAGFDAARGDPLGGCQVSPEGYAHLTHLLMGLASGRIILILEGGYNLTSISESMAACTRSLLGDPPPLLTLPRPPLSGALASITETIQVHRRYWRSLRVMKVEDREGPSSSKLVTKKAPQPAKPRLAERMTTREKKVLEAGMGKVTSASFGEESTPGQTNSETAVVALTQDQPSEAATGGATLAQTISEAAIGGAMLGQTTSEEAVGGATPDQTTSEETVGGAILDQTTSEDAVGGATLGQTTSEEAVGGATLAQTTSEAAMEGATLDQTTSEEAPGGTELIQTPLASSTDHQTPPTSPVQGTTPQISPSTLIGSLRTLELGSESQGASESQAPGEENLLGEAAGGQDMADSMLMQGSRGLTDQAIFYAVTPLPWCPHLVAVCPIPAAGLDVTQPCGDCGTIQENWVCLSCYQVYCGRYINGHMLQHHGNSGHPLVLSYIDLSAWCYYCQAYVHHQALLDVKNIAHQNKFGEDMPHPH

[7] = test system: HT-29; test: Antiproliferative activity against human HT-29 cells after 48 hrs by cell titer-glo assay; assay type: functional, cell-based; settings: HT-29, 48 h
[8] = test system: K562; test: Antiproliferative activity against human K562 cells after 48 hrs by cell titer-glo assay; assay type: functional, cell-based; settings: K562, 48 h; how it was run: as §1

Compound | EC50 [1] [µM] | EC50 [2] [µM] | EC50 [3] [µM] | Activity [4] | EC50 [5] [µM] | Activity [6] | EC50 [7] [µM] | EC50 [8] [µM]
O=C(CCCCCCC(=O)Nc1cccc(Cl)c1)NO | 2.1 | 0.35 | 0.58 | Active | 2 | Active | 1 | 3.5
Nc1ccc(NC(=O)CCCCCCC(=O)NO)cc1 |  | 6.4 |  |  | 8.5 |  | 18 | 
O=C(CCCCCCC(=O)Nc1[nH]c(=O)ncc1F)NO | 18 | 26.5 | 16 |  | 40.5 |  | 63 | > 100
O=C(CCCCCCC(=O)Nc1ccc2ccccc2c1)NO | 1.16 | 0.35 | 0.4 | Active | 1.8 | Active | 0.85 | 3
O=C(CCCCCCC(=O)Nc1ccc(F)cc1)NO |  | 1.8 |  | Active | 3 | Active | 4.2 | 
O=C(CCCCCCC(=O)Nc1ccc2c(c1)Cc1ccccc1-2)NO | 1.13 | 0.6 | 0.43 | Active | 4 | Active | 2.5 | 3.5
O=C(CCCCCCC(=O)Nc1ccc(C(F)(F)F)cc1)NO | 1.54 | 0.45 | 0.53 | Active | 2.2 | Active | 1.4 | 2.1
O=C(CCCCCCC(=O)Nc1ccc(O)cc1)NO |  | 6.4 |  |  | 11 |  | 15 | 
N#Cc1ccc(NC(=O)CCCCCCC(=O)NO)cc1 |  | 7 |  |  | 8.8 |  | 42 | 
O=C(CCCCCCC(=O)NO)NO [SUBEROHYDROXAMIC ACID] |  | 23 |  |  | 27 |  | 32 | 
O=C(CCCCCCC(=O)Nc1ccc([N+](=O)[O-])cc1)NO |  | 22 |  |  | 58 |  | 76 | 
